Values after ≈ are worked out from the molar mass of the structure shown.
Key:
Format in all cases: functional
Proteus mirabilis = assay: In vitro minimum inhibitory concentration (MIC) against Proteus mirabilis 1
Procedure, shortened: (§1)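 Agar dilution on heart infusion agar; the MIC is read as the lowest concentration that inhibits growth of the strain.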

Pseudomonas aeruginosa = assay: In vitro minimum inhibitory concentration (MIC) against NCTC 10490 strain of Pseudomonas aeruginosa; procedure, shortened: as §1
Escherichia coli = assay: In vitro minimum inhibitory concentration (MIC) against NIHJ JC-2 strain of Escherichia coli; procedure, shortened: as §1
Serratia marcescens = assay: In vitro minimum inhibitory concentration (MIC) against Serratia marcescens.; procedure, shortened: as §1
Bacillus subtilis = assay: In vitro minimum inhibitory concentration (MIC) against ATCC 6633 strain of Bacillus subtilis; procedure, shortened: as §1
Klebsiella pneumoniae = assay: In vitro minimum inhibitory concentration (MIC) against Klebsiella pneumonia 12; procedure, shortened: as §1
Staphylococcus aureus = assay: In vitro minimum inhibitory concentration (MIC) against 209P JC-1 strain of Staphylococcus aureus; procedure, shortened: as §1

| Compound | MIC (Proteus mirabilis) [µg/mL] | MIC (Pseudomonas aeruginosa) [µg/mL] | MIC (Escherichia coli) [µg/mL] | MIC (Serratia marcescens) [µg/mL] | MIC (Bacillus subtilis) [µg/mL] | MIC (Klebsiella pneumoniae) [µg/mL] | MIC (Staphylococcus aureus) [µg/mL] |
| --- | --- | --- | --- | --- | --- | --- | --- |
| CO/N=C(\C(=O)N[C@@H]1C(=O)N2C(C(=O)O)=CCO[C@H]12)c1csc(N)n1 | 0.2 (≈ 0.544 µM) | 800 (≈ 2180 µM) | 0.2 (≈ 0.544 µM) | 100 (≈ 272 µM) | 100 (≈ 272 µM) | 0.78 (≈ 2.12 µM) | 25 (≈ 68.1 µM) |
| C=CCO/N=C(\C(=O)N[C@@H]1C(=O)N2C(C(=O)O)=CCO[C@H]12)c1csc(N)n1 | 0.1 (≈ 0.254 µM) | 50 (≈ 127 µM) | 3.13 (≈ 7.96 µM) | 100 (≈ 254 µM) | 100 (≈ 254 µM) | 1.56 (≈ 3.97 µM) | 6.25 (≈ 15.9 µM) |
| C#CCO/N=C(\C(=O)N[C@@H]1C(=O)N2C(C(=O)O)=CCO[C@H]12)c1csc(N)n1 | 0.1 (≈ 0.256 µM) | 400 (≈ 1020 µM) | 1.56 (≈ 3.99 µM) | 100 (≈ 256 µM) | 25 (≈ 63.9 µM) | 0.2 (≈ 0.511 µM) | 12.5 (≈ 31.9 µM) |
| CO/N=C(/C(=O)N[C@@H]1C(=O)N2C(C(=O)O)=CCO[C@H]12)c1csc(N)n1 | 3.13 (≈ 8.52 µM) | 800 (≈ 2180 µM) | 6.25 (≈ 17 µM) | 100 (≈ 272 µM) | 100 (≈ 272 µM) | 1.56 (≈ 4.25 µM) | 12.5 (≈ 34 µM) |
| CC(C)O/N=C(\C(=O)N[C@@H]1C(=O)N2C(C(=O)O)=CCO[C@H]12)c1csc(N)n1 | 0.2 (≈ 0.506 µM) | 12.5 (≈ 31.6 µM) | 0.78 (≈ 1.97 µM) | 25 (≈ 63.2 µM) | 50 (≈ 126 µM) | 0.78 (≈ 1.97 µM) | 12.5 (≈ 31.6 µM) |
| CCCCO/N=C(\C(=O)N[C@@H]1C(=O)N2C(C(=O)O)=CCO[C@H]12)c1csc(N)n1 | 0.78 (≈ 1.91 µM) | 12.5 (≈ 30.5 µM) | 0.78 (≈ 1.91 µM) | 100 (≈ 244 µM) | 50 (≈ 122 µM) | 3.13 (≈ 7.64 µM) | 12.5 (≈ 30.5 µM) |
| CO/N=C(\C(=O)N[C@@H]1C(=O)N2C(C(=O)O)=CCO[C@H]12)c1ccccc1 | 6.25 (≈ 18.1 µM) | 800 (≈ 2320 µM) | 25 (≈ 72.4 µM) | 100 (≈ 290 µM) | 25 (≈ 72.4 µM) | 12.5 (≈ 36.2 µM) | 1.56 (≈ 4.52 µM) |
| CCO/N=C(\C(=O)N[C@@H]1C(=O)N2C(C(=O)O)=CCO[C@H]12)c1csc(N)n1 | 0.05 (≈ 0.131 µM) | 3.13 (≈ 8.21 µM) | 0.1 (≈ 0.262 µM) | 12.5 (≈ 32.8 µM) | 50 (≈ 131 µM) | 0.1 (≈ 0.262 µM) | 6.25 (≈ 16.4 µM) |
| CO/N=C(\C(=O)N[C@@H]1C(=O)N2C(C(=O)O)=CCO[C@H]12)c1ccco1 | 0.78 (≈ 2.33 µM) | 800 (≈ 2390 µM) | 6.25 (≈ 18.6 µM) | 100 (≈ 298 µM) | 50 (≈ 149 µM) | 1.56 (≈ 4.65 µM) | 12.5 (≈ 37.3 µM) |
| CO/N=C(\C(=O)N[C@@H]1C(=O)N2C(C(=O)O)=CCS[C@H]12)c1csc(N)n1 [CEFTIZOXIME] | 0.025 (≈ 0.0652 µM) | 25 (≈ 65.2 µM) | 0.05 (≈ 0.13 µM) | 50 (≈ 130 µM) | 25 (≈ 65.2 µM) | 0.05 (≈ 0.13 µM) | 6.25 (≈ 16.3 µM) |

Reference: ChEMBL document CHEMBL1121540, “Synthesis and antibacterial activity of new 1-oxa-1-dethiacephalosporins” (1980)
